Results reported in PubChem BioAssay.
Calls of active or inactive are those of the source.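 The calls were made as follows, unless noted: active = fluorescence slope after compound addition differing from the mean of all screened samples at 99.7% confidence, in either direction; inactive = the rest.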

How the values were obtained:
[1] = inhibitors of TNFa-induced NFkB p65 translocation, primary screen, imaging, HUVEC, MLSMR starter and 10KST1 sets (AID 438;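 active = inhibition above 20% together with a positive visual image hit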;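 also: compound added about 3h40 before a 20 min TNFalpha stimulation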;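 as to inhibition: signal is the nuclear over cytoplasmic p65 intensity ratio per well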); conditions: HUVEC TNFa-induced p65 nuclear translocation; cell count: measured here: nuclei count (cytotoxicity indicator), at 2.08 µM; inhibition: at 2 µM, stronger effect = higher value, 0% TNFa-plus-vehicle, 100% no-TNFa wells
[2] = inhibitors of mutant huntingtin aggregation, primary screen, imaging, exon1htt(103Q)mCFP cells, high-content imaging (AID 483;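 active = visual image review flags a hit and inhibition of aggregation exceeds 20%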;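 also: compound exposure lasted 3 days before fixation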;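 as to nuclei count: percent of the per-plate median nuclei count of sample wells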); conditions: exon1htt(103Q)mCFP cell line, aggregate imaging, at 2 µM; inhibition of aggregation: stronger effect = higher value; nuclei count: measured here: cell count, toxicity
[3] = inhibitors of E-selectin induction by TNFa, primary screen, imaging, HUVEC, immunofluorescence, MLSMR starter and 10KST1 sets (AID 487;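 active = visually confirmed hit in the image check and inhibition above 20%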;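 as to inhibition: signal is fraction of cell area covered by stained E-selectin grains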;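 as to nuclei count: 100% = median nuclei count of all wells on the same plate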); conditions: HUVEC TNFalpha-induced E-selectin immunofluorescence imaging, at 2 µM; inhibition: stronger effect = higher value; nuclei count: measured here: cell number, toxicity
[4] = molecular target: Voltage-gated potassium channel subunit beta-2 (Rattus norvegicus) (UniProt P62483); experiment: KvBeta enzyme negative modulators, primary screen, biochemical, NADPH fluorescence (AID 622;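 active = fluorescence slope higher than the sample average by over 3 SD, cut at about -0.22 in these data, passing the limit was not always enough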;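 also: slope of raw intensity against log time taken from 70 to 1610 s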); conditions: recombinant KvBeta, 4-cyanobenzaldehyde reduction, at 10 µM, stronger effect = higher value
[5] = molecular target: Voltage-gated potassium channel subunit beta-2 (Rattus norvegicus) (UniProt P62483); experiment: KvBeta positive modulators, primary screen, biochemical, NADPH fluorescence (AID 623;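 active = NADPH fluorescence slope more negative than the mean of all samples by about 3 SD, 99.7% confidence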;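 also: fluorescence intensity change per second fitted from 20 to 320 s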); conditions: Recombinant KvBeta, NADPH fluorescence decrease slope, 10 min; at 10 µM; stronger effect = lower value
[6] = molecular target: Alpha-2C adrenergic receptor (Homo sapiens) (UniProt P18825); experiment: modulators of alpha2C/GIRK thallium flux, primary screen, cell-based, HEK293 alpha2C/GIRK1/2 (AID 624); conditions: thallium flux BTC fluorescence, at 10 µM, actives lie on both sides;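 also: slope of fluorescence ratio to pre-addition baseline per second over 15 to 24 s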
[7] = inhibitors of larval lipid processing in zebrafish, primary screen, whole organism, PED6 fluorescence, gall bladder and intestine (AID 686;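 active = a full or partial loss of lipid-probe fluorescence in the fish gall bladder, intestine or both, judged by eye; inactive = no fluorescence loss, or compound toxic to the fish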;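 also: larvae 5 to 7 days old with five fish per well; signal comes from phospholipase A2 cleavage of quenched PED6 carried via bile; overnight exposure to compound and PED6 before scoring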); conditions: Zebrafish larvae PED6 lipid processing, fluorescence scoring; screened at 20 µM (by protocol)
In short: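 Doses: 20 µM single dose. Test system: live zebrafish larvae aged 5-7 days, whole organism. Quantity: five larvae per well. Measured by: By-eye fluorescence microscopy. Reagent: ingested quenched lipid PED6 at 100 nM. Read-out: visual per-well fluorescence inhibition score. Times: overnight exposure of larvae to compound plus PED6.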

[8] = inhibitors of Sendai virus-induced IRF3 signaling, primary screen, TLR/RLR signaling modifier project, cell-based, Sendai virus stimulus, luciferase, 10K MLSCN set (AID 602276;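 active = inhibition at or above 50% at 10 µM; inactive = inhibition below 50%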;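 also: firefly luciferase from ISG56 promoter only with Renilla not read in this screen; 0% = Sendai virus plus DMSO and 100% = medium plus DMSO without virus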); conditions: HEK293 RL24 IRF3 luciferase reporter, at 10 µM, stronger effect = higher value
[9] = inhibitors of poly I:C-induced TLR3 signaling, primary screen, cell-based, poly I:C stimulus, luciferase, 10K MLSCN set (AID 602277;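 active = inhibition of the reporter signal at or above 50%; inactive = inhibition below 50%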); conditions: HEK293-TLR3 RL24 IRF3 luciferase reporter, at 10 µM, stronger effect = higher value

Sequence of Alpha-2C adrenergic receptor (Homo sapiens) (P18825 whole entry, looked up): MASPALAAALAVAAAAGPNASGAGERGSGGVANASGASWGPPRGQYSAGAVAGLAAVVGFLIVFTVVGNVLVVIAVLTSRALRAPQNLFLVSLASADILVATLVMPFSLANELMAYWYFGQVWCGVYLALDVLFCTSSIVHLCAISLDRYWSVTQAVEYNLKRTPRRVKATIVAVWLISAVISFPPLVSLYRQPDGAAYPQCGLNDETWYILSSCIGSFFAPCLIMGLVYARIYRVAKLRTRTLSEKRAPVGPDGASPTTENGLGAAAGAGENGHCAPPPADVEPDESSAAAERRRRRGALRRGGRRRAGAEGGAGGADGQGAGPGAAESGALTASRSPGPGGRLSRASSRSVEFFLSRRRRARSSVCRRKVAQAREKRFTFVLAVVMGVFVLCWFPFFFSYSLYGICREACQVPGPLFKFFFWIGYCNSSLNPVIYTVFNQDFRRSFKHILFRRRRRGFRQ
Sequence of Voltage-gated potassium channel subunit beta-2 (Rattus norvegicus) (P62483 whole entry, looked up): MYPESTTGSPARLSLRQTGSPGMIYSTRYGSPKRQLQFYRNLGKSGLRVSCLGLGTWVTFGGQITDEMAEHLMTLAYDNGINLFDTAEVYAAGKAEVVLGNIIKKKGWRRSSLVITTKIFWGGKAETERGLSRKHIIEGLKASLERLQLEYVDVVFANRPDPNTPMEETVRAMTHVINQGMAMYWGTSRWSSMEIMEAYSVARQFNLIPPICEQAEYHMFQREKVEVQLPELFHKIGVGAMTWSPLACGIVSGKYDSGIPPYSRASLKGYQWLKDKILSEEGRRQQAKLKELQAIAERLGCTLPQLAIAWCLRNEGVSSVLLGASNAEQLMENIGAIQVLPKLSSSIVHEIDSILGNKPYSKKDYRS

Compound	cell count [1]	inhibition [1]	inhibition of aggregation [2]	nuclei count [2]	inhibition [3]	nuclei count [3]	fluorescence slope [4]	NADPH fluorescence slope [5]	slope [6]	outcome [7]	inhibition [8]	inhibition [9]
COc1ccc(C(=O)CSc2nnc(-c3ccc(C)cc3)o2)cc1	419	11.2% (inactive)	-14.9% (inactive)	109%	-69.4% (inactive)	112%	-0.371 (inactive)	-1.3e-05 (inactive)	0.00862 (inactive)	inactive	-16.3% (inactive)	-18.5% (inactive)
CCCc1cc(=O)oc2cc(C)cc(OC(=O)c3ccco3)c12	298	-9% (inactive)	14.4% (inactive)	86%	-170% (inactive)	108%	-0.399 (inactive)	-3.5e-05 (inactive)	0.00456 (inactive)	inactive	-12.5% (inactive)	-18.4% (inactive)
COc1ccc(C(C)NC(=O)c2ccoc2C)cc1OC (stereo not drawn)	307	-8.9% (inactive)	-2.3% (inactive)	105%	51.2% (inactive)	54.3%	-0.383 (inactive)	-2.1e-05 (inactive)	0.00668 (inactive)	inactive	14.4% (inactive)	19.8% (inactive)
COc1cccc(NC(=O)N(CCCN2CCOCC2)C(C)c2cc3cccc(OC)c3o2)c1 (stereo not drawn)	863	5% (inactive)	-3.4% (inactive)	106%	-93.2% (inactive)	132%	-0.433 (inactive)	-6.3e-05 (inactive)	0.00436 (inactive)	inactive	16.5% (inactive)	34.8% (inactive)
CC(C)CC(c1nnnn1C(C)(C)C)N1CCN(C2CCCC2)CC1 (stereo not drawn)	487	7.1% (inactive)	-11.7% (inactive)	98.2%	-5.6% (inactive)	109%	-0.33 (inactive)	-6.5e-05 (inactive)	0.00477 (inactive)	inactive	5.92% (inactive)	13.5% (inactive)
O=C(CSc1nnc(-c2ccccn2)n1Cc1ccccc1)N1CCCC1	340	8.1% (inactive)	7.9% (inactive)	112%	19.6% (inactive)	97.4%	-0.365 (inactive)	-6.5e-05 (inactive)	0.00635 (inactive)	inactive	3.06% (inactive)	2.57% (inactive)
CN(c1ccccc1C(=O)NCC1CCCO1)S(C)(=O)=O (stereo not drawn)	314	3.8% (inactive)	4.6% (inactive)	94.8%	-12.5% (inactive)	93.8%	-0.444 (inactive)	-3.7e-05 (inactive)	0.00536 (inactive)	inactive	15.7% (inactive)	14.6% (inactive)
COc1cc(C(=O)Nc2cc(-c3ccccc3)[nH]n2)cc(OC)c1OC	456	-6.3% (inactive)	15.9% (inactive)	94.3%	-41% (inactive)	114%	-0.385 (inactive)	-4.1e-05 (inactive)	0.00552 (inactive)	inactive	22.1% (inactive)	33.8% (inactive)
CC(=O)/C(C[N+]1(C)CCCCC1)=N\O	566	12.1% (inactive)	17.4% (inactive)	107%	26.6% (inactive)	107%	-0.403 (inactive)	-5.2e-05 (inactive)	0.00495 (inactive)	inactive	8.76% (inactive)	13.4% (inactive)
CCCC(=O)Nc1ccc(C(=O)O)cc1NC(=O)CCC	442	-4.3% (inactive)	-9.3% (inactive)	104%	39.4% (inactive)	89.9%	-0.441 (inactive)	-5e-05 (inactive)	0.00422 (inactive)	inactive	12.9% (inactive)	15.5% (inactive)
COc1ccc(CCN2C(=O)CC(N3CCN(S(=O)(=O)c4ccccc4)CC3)C2=O)cc1 (stereo not drawn)	666	11.3% (inactive)	19.5% (inactive)	106%	69.9% (active)	110%	-0.483 (inactive)	-8.5e-06 (inactive)	0.0045 (inactive)	inactive	11.6% (inactive)	6.07% (inactive)
CC1Cc2ccccc2N1CC(=O)NC(=O)NCc1ccco1 (stereo not drawn)	441	-2.6% (inactive)	9.8% (inactive)	91.7%	2.3% (inactive)	109%	-0.436 (inactive)	-9.5e-06 (inactive)	0.00524 (inactive)	inactive	16.6% (inactive)	19% (inactive)
Cc1ccc(C(O)c2nc3ccccc3n2C(C)C)cc1 (stereo not drawn)	304	-3.7% (inactive)	11% (inactive)	91.7%	28.8% (inactive)	86.7%	-0.418 (inactive)	-1.7e-05 (inactive)	0.00388 (inactive)	inactive	20% (inactive)	11.8% (inactive)
CCSCc1nnc(SCC(=O)Nc2cccc(SC)c2)n1C	492	-5.8% (inactive)	0.2% (inactive)	101%	-43.2% (inactive)	147%	-0.452 (inactive)	-4.6e-05 (inactive)	0.00484 (inactive)	inactive	9.84% (inactive)	18.9% (inactive)
